# ChEMBL document CHEMBL5303300, “EUbOPEN Chemogenomics Library - Multiplex” (2023)
# Values joined by “and” are separate entries in the source; they are usually repeats but may differ in a detail not shown here. Identical values can stand only once.
# Test system: Fibroblast
# Test: Multiplex assay against human fibroblast
# Format: toxicity, cell-based
# Details: number of replicates 2
# Procedure, shortened: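 Cells were classed with CellPathfinder machine-learning gating, first as Hoechst high-intensity objects or normal cells, then (normal cells) as healthy, pyknosed or fragmented nuclei, and finally (pyknosed cells) as mitotic or apoptotic. Staining of live cells at seeding used Hoechst33342, BioTracker Green Microtubule Cytoskeleton Dye, MitoTracker Red and Annexin V Alexa Fluor 680, with imaging on a CQ1 microscope at 37°C and 5% CO2 after compound addition. Tubulin, mitochondrial-mass and membrane-permeability phenotypes are per cents of healthy-nucleus cells.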
# [1] = 12 h, 1 µM, compound concentration 1 uM
# [2] = 12 h, 10 µM, compound concentration 10 uM
# [3] = 24 h, 1 µM, compound concentration 1 uM
# [4] = 24 h, 10 µM, compound concentration 10 uM
# [5] = 48 h, 1 µM, compound concentration 1 uM
# [6] = 48 h, 10 µM, compound concentration 10 uM
smiles,measurement,setting,value
CN(C)C/C=C/C(=O)Nc1ccc(C(=O)Nc2cccc(Nc3ncc(Cl)c(-c4c[nH]c5ccccc45)n3)c2)cc1,Population Apoptotic (%),[1],47% and 41%
same,Population Fragmented Nuclei (%),[1],6% and 9%
same,Population Healthy Nuclei (%),[1],61% and 63%
same,Population Hoechst High Intensity Objects (%),[1],0%
same,Population Membrane Permeable-Phenotype (%),[1],6%
same,Population Mitochondria Different-Phenotype (%),[1],9% and 8%
same,Population Mitotic Cells (%),[1],52% and 58%
same,Population Normal (%),[1],99%
same,Population Pyknosed Nuclei (%),[1],32% and 26%
same,Population Tubulin-Different-Phenotype (%),[1],29% and 25%
same,Total Cell Count,[1],144 and 155
same,Population Apoptotic (%),[2],50% and 66%
same,Population Fragmented Nuclei (%),[2],21% and 12%
same,Population Healthy Nuclei (%),[2],41% and 42%
same,Population Hoechst High Intensity Objects (%),[2],0%
same,Population Membrane Permeable-Phenotype (%),[2],21% and 22%
same,Population Mitochondria Different-Phenotype (%),[2],10% and 4%
same,Population Mitotic Cells (%),[2],50% and 33%
same,Population Normal (%),[2],99%
same,Population Pyknosed Nuclei (%),[2],36% and 44%
same,Population Tubulin-Different-Phenotype (%),[2],77% and 63%
same,Total Cell Count,[2],180 and 169
same,Population Apoptotic (%),[3],62% and 51%
same,Population Fragmented Nuclei (%),[3],12% and 10%
same,Population Healthy Nuclei (%),[3],54% and 55%
same,Population Hoechst High Intensity Objects (%),[3],0%
same,Population Membrane Permeable-Phenotype (%),[3],13% and 5%
same,Population Mitochondria Different-Phenotype (%),[3],12% and 11%
same,Population Mitotic Cells (%),[3],37% and 48%
same,Population Normal (%),[3],100%
same,Population Pyknosed Nuclei (%),[3],32% and 35%
same,Population Tubulin-Different-Phenotype (%),[3],37% and 33%
same,Total Cell Count,[3],132 and 140
same,Population Apoptotic (%),[4],79% and 84%
same,Population Fragmented Nuclei (%),[4],12% and 22%
same,Population Healthy Nuclei (%),[4],31%
same,Population Hoechst High Intensity Objects (%),[4],1% and 0%
same,Population Membrane Permeable-Phenotype (%),[4],23% and 16%
same,Population Mitotic Cells (%),[4],20% and 15%
same,Population Normal (%),[4],98% and 99%
same,Population Pyknosed Nuclei (%),[4],55% and 46%
same,Population Tubulin-Different-Phenotype (%),[4],50% and 74%
same,Total Cell Count,[4],167 and 178
same,Population Apoptotic (%),[5],72% and 74%
same,Population Fragmented Nuclei (%),[5],15%
same,Population Healthy Nuclei (%),[5],55% and 50%
same,Population Hoechst High Intensity Objects (%),[5],0%
same,Population Membrane Permeable-Phenotype (%),[5],11% and 5%
same,Population Mitochondria Different-Phenotype (%),[5],7% and 8%
same,Population Mitotic Cells (%),[5],27% and 25%
same,Population Normal (%),[5],100%
same,Population Pyknosed Nuclei (%),[5],29% and 34%
same,Population Tubulin-Different-Phenotype (%),[5],39% and 26%
same,Total Cell Count,[5],124 and 149
same,Population Apoptotic (%),[6],93%
same,Population Fragmented Nuclei (%),[6],32% and 24%
same,Population Healthy Nuclei (%),[6],20% and 19%
same,Population Hoechst High Intensity Objects (%),[6],2% and 0%
same,Population Membrane Permeable-Phenotype (%),[6],25% and 18%
same,Population Mitochondria Different-Phenotype (%),[6],6% and 5%
same,Population Mitotic Cells (%),[6],6%
same,Population Normal (%),[6],97% and 99%
same,Population Pyknosed Nuclei (%),[6],46% and 56%
same,Population Tubulin-Different-Phenotype (%),[6],65% and 68%
same,Total Cell Count,[6],220 and 196
CC(C)N(CCCCOCC(=O)NS(C)(=O)=O)c1cnc(-c2ccccc2)c(-c2ccccc2)n1 [SELEXIPAG],Population Apoptotic (%),[1],54% and 38%
same,Population Fragmented Nuclei (%),[1],4% and 10%
same,Population Healthy Nuclei (%),[1],77% and 72%
same,Population Hoechst High Intensity Objects (%),[1],0%
same,Population Membrane Permeable-Phenotype (%),[1],4%
same,Population Mitochondria Different-Phenotype (%),[1],2% and 0%
same,Population Mitotic Cells (%),[1],45% and 61%
same,Population Normal (%),[1],100%
same,Population Pyknosed Nuclei (%),[1],18% and 16%
same,Population Tubulin-Different-Phenotype (%),[1],10% and 11%
same,Total Cell Count,[1],168 and 186
same,Population Apoptotic (%),[2],56% and 54%
same,Population Fragmented Nuclei (%),[2],7% and 14%
same,Population Healthy Nuclei (%),[2],61% and 63%
same,Population Hoechst High Intensity Objects (%),[2],0%
same,Population Membrane Permeable-Phenotype (%),[2],0% and 6%
same,Population Mitochondria Different-Phenotype (%),[2],1%
same,Population Mitotic Cells (%),[2],43% and 45%
same,Population Normal (%),[2],100% and 99%
same,Population Pyknosed Nuclei (%),[2],31% and 21%
same,Population Tubulin-Different-Phenotype (%),[2],2% and 10%
same,Total Cell Count,[2],148 and 221
same,Population Apoptotic (%),[3],58% and 50%
same,Population Fragmented Nuclei (%),[3],8% and 14%
same,Population Healthy Nuclei (%),[3],75% and 65%
same,Population Hoechst High Intensity Objects (%),[3],0%
same,Population Membrane Permeable-Phenotype (%),[3],6% and 4%
same,Population Mitochondria Different-Phenotype (%),[3],0%
same,Population Mitotic Cells (%),[3],41% and 50%
same,Population Normal (%),[3],99% and 100%
same,Population Pyknosed Nuclei (%),[3],16% and 20%
same,Population Tubulin-Different-Phenotype (%),[3],7% and 8%
same,Total Cell Count,[3],175 and 190
same,Population Apoptotic (%),[4],56% and 50%
same,Population Fragmented Nuclei (%),[4],6% and 13%
same,Population Healthy Nuclei (%),[4],63% and 65%
same,Population Hoechst High Intensity Objects (%),[4],0%
same,Population Membrane Permeable-Phenotype (%),[4],2% and 6%
same,Population Mitochondria Different-Phenotype (%),[4],1%
same,Population Mitotic Cells (%),[4],43% and 50%
same,Population Normal (%),[4],100% and 99%
same,Population Pyknosed Nuclei (%),[4],30% and 21%
same,Population Tubulin-Different-Phenotype (%),[4],6% and 8%
same,Total Cell Count,[4],152 and 221
same,Population Apoptotic (%),[5],80% and 40%
same,Population Fragmented Nuclei (%),[5],8% and 11%
same,Population Healthy Nuclei (%),[5],79% and 75%
same,Population Hoechst High Intensity Objects (%),[5],0%
same,Population Membrane Permeable-Phenotype (%),[5],4% and 6%
same,Population Mitochondria Different-Phenotype (%),[5],0%
same,Population Mitotic Cells (%),[5],20% and 60%
same,Population Normal (%),[5],99%
same,Population Pyknosed Nuclei (%),[5],11% and 12%
same,Population Tubulin-Different-Phenotype (%),[5],4% and 3%
same,Total Cell Count,[5],169 and 204
same,Population Apoptotic (%),[6],90% and 59%
same,Population Fragmented Nuclei (%),[6],8% and 11%
same,Population Healthy Nuclei (%),[6],71% and 68%
same,Population Hoechst High Intensity Objects (%),[6],0%
same,Population Membrane Permeable-Phenotype (%),[6],0% and 4%
same,Population Mitochondria Different-Phenotype (%),[6],0%
same,Population Normal (%),[6],100%
same,Population Pyknosed Nuclei (%),[6],19%
same,Population Tubulin-Different-Phenotype (%),[6],3% and 7%
same,Total Cell Count,[6],151 and 212
